The values below come from ChEMBL document CHEMBL3585293, “Design, antiviral and cytostatic properties of isoxazolidine-containing amonafide analogues” (Bioorg Med Chem, 2015).

One data set deals with Coxsackievirus B4. Nature of the data set: Antiviral activity against Coxsackievirus B4 infected in African green monkey Vero cells assessed as reduction of virus-induced cytopathogenicity. To be noted: Enterovirus B. The format is functional, organism-based. In short, it runs like this:
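Confluent Vero (Coxsackie B4) or HeLa (vesicular stomatitis virus) monolayers in 96-well plates were inoculated with 100 CCID50 virus or 20 PFU and incubated with varying compound concentrations. Cytopathicity was scored once complete in untreated infected controls. […] Two separate experiments were run.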
(In general: Protection from cytopathic effect is a common read-out in antiviral testing.)

Data set [1] can be described thus: Cytotoxicity against African green monkey Vero cells assessed as alternation of cell morphology by microscopic analysis. The format is cell-based. Particulars: chlorocebus sabaeus. In outline:
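Vero cells were exposed to graded compound concentrations. MCC is the lowest concentration producing a microscopically detectable change in cell morphology. Two experiments were run.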

Another data set deals with Punta Toro virus. Nature of the data set: Antiviral activity against Punta Toro virus infected in African green monkey Vero cells assessed as reduction of virus-induced cytopathogenicity. The format is functional, organism-based. In short, it runs like this: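 Confluent Vero monolayers were infected with 100 CCID50 of virus and then incubated with a range of compound concentrations. Viral cytopathicity was scored once it was complete in untreated infected control cultures. […] Two independent experiments were run.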

A further data set concerns Human alphaherpesvirus 2. Nature of the data set: Antiviral activity against Herpes simplex virus 2 G infected in HEL cells assessed as reduction of virus-induced cytopathogenicity. It counts as functional, organism-based. Particulars: Human alphaherpesvirus 2, strain G.
Data set [2] in a line: Cytotoxicity against HEL cells assessed as alternation of cell morphology by microscopic analysis. It counts as cell-based. Particulars: human.
Data set [3] has as its system Human alphaherpesvirus 3. Nature of the data set: Antiviral activity against thymidine kinase-deficient Varicella-zoster virus infected in HEL cells assessed as reduction of virus-induced plaque formation. The format is functional, organism-based. To be noted: Human alphaherpesvirus 3, HEL. In short, it runs like this:
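Plaque-reduction assay in HEL cells. TK+ VZV strains were Oka and YS; TK- strains were 07-1 and YS-R. Virus input was 100 PFU, with graded compound concentrations. Plaques were counted once formation was complete in untreated infected controls. Two independent experiments were run.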

Data set [4] is described as follows: Cytotoxicity against CRFK cells assessed cell viability by MTS assay. It counts as cell-based, Felis catus. Particulars: cat. In short, it runs like this:
(§1)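 Cells were exposed to a range of compound concentrations. Viability was measured by the colorimetric formazan-based MTS assay.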
On the technique in general: Tetrazolium assays rely on reduction of a dye to a coloured formazan, in cell work by metabolically active cells.

The subject of data set [5] is CCRF-CEM. Nature of the data set: Cytotoxicity against human CEM cells assessed as inhibition of cell proliferation. The format is functional, cell-based.
The test system of data set [6] is Cytomegalovirus. Nature of the data set: Antiviral activity against Cytomegalovirus Davis infected in HEL cells assessed as reduction of virus-induced cytopathogenicity. The format is functional, organism-based. To be noted: Human betaherpesvirus 5, Davis.
Data set [7] deals with Human alphaherpesvirus 1. Nature of the data set: Antiviral activity against Herpes simplex virus 1 KOS infected in HEL cells assessed as reduction of virus-induced cytopathogenicity. It counts as functional, organism-based. Particulars: Human alphaherpesvirus 1, KOS.
The next data set relates to MDCK. Nature of the data set: Cytotoxicity against MDCK cells assessed cell viability by MTS assay. The format is cell-based, Canis lupus familiaris. To be noted: dog. In short, it runs like this:
as §1

In data set [8] the test system is Human alphaherpesvirus 3. Put plainly: Antiviral activity against Varicella-zoster virus expressing thymidine kinase infected in HEL cells assessed as reduction of virus-induced plaque formation. It counts as functional, organism-based. To be noted: Human alphaherpesvirus 3, HEL. In outline: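 Plaque-reduction assay in HEL cells. TK+ VZV strains were Oka and YS; TK- strains were 07-1 and YS-R. Virus input was 100 PFU, with graded compound concentrations. Plaques were counted once formation was complete in untreated infected controls. […] Two independent experiments were run.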

Data set [9] has as its system Human alphaherpesvirus 1. Put plainly: Antiviral activity against thymidine kinase-deficient acyclovir-resistant Herpes simplex virus 1 KOS infected in HEL cells assessed as reduction of virus-induced cytopathogenicity. It counts as functional, organism-based. To be noted: Human alphaherpesvirus 1, KOS.
In a further data set the test system is L1210. Put plainly: Cytotoxicity against mouse L1210 cells assessed as inhibition of cell proliferation. The format is functional, cell-based.
The subject of data set [10] is HeLa. Put plainly: Cytotoxicity against human HeLa cells assessed as inhibition of cell proliferation. The format is functional, cell-based.
In data set [11] the test system is Cytomegalovirus. Put plainly: Antiviral activity against Cytomegalovirus AD-169 infected in HEL cells assessed as reduction of virus-induced cytopathogenicity. Particulars: Human betaherpesvirus 5, AD-169, HEL. It counts as functional, organism-based.
The test system of data set [12] is HeLa. Nature of the data set: Cytotoxicity against human HeLa cells assessed as reduction of cell survival after 48 hrs by MTT assay. The format is functional, cell-based.
Data set [13] has as its system CCRF-CEM. Put plainly: Potency index, ratio of 5-Fluorouracil IC50 to compound IC50 for human CEM cells. It counts as functional.
Another data set concerns K562. Nature of the data set: Cytotoxicity against human K562 cells assessed as reduction of cell survival after 48 hrs by MTT assay. The format is functional, cell-based. Particulars: K562, 48 h.

For orientation: EC50 means the concentration needed to bring the measured effect to its halfway point. In general, CC50 refers to the concentration that lowers cell viability or growth by half. For orientation: IC50 means the concentration at which inhibition is half-maximal.

As to `NC(=O)c1ncn([C@@H]2O[C@H](CO)[C@@H](O)[C@H]2O)n1` [RIBAVIRIN], the EC50 in the data set on Coxsackievirus B4 is over 250 µM; with Punta Toro virus it was 112 µM. Moreover, the MCC in [1] is over 250 µM.
As for `CCOP(=O)(OCC)[C@@H]1C[C@H](C(=O)Nc2cc3c4c(cccc4c2)C(=O)N(CCN2CCCC2)C3=O)ON1C` (racemic), the EC50 was 58 µM with Human alphaherpesvirus 2; over 20 µM with Human alphaherpesvirus 3 [3]; 45 µM in the data set on Cytomegalovirus [6]; over 100 µM with Human alphaherpesvirus 1 [7]; over 20 µM in the data set with Human alphaherpesvirus 3 [8]; over 100 µM in the data set with Human alphaherpesvirus 1 [9]. The EC50 in the data set with Cytomegalovirus [11] is 45 µM. In addition, in data set [2], the MCC is at least 100 µM. Besides, the values for the CC50 (in [4]; in the data set with MDCK) were 89.1 µM and over 100 µM, respectively. Besides, the IC50 in the data set with CCRF-CEM [5] worked out at 12 µM; with L1210, 4.4 µM; in the data set with HeLa [10] it was 3 µM.
Take `CCCN1C(=O)c2cccc3cc(NC(=O)[C@H]4C[C@@H](P(=O)(OCC)OCC)N(C)O4)cc(c23)C1=O` (racemic): the MCC in [2] is over 100 µM. Besides, the EC50 in the data set with Human alphaherpesvirus 3 [3] came to 38 µM; with Cytomegalovirus [6], 45 µM; in the data set with Human alphaherpesvirus 3 [8], 20 µM; in the data set with Cytomegalovirus [11], 45 µM. The CC50 (in [4]; in the data set on MDCK) was over 100 µM in each case. Also, the IC50 in the data set on CCRF-CEM [5] worked out at 47 µM; in the data set with L1210, 76 µM; in the data set with HeLa [10] it was 70 µM.
`CCOP(=O)(OCC)C1CC(c2ccc3ccccc3c2)ON1C` (stereo not drawn): the IC50 with HeLa [12] was found to be 50 µM.
On to `CCOP(=O)(OCC)[C@@H]1C[C@@H](C(=O)Nc2cc3c4c(cccc4c2)C(=O)N(CCN(C)C)C3=O)ON1C` (racemic), for which the MCC in [2] is at least 100 µM. For the same molecule, the EC50 in the data set on Human alphaherpesvirus 3 [3] was found to be 26 µM; in the data set with Cytomegalovirus [6], 8.9 µM; with Human alphaherpesvirus 1 [7], 45 µM; in the data set on Human alphaherpesvirus 3 [8], 14 µM; in the data set with Human alphaherpesvirus 1 [9] it was 45 µM; in the data set with Cytomegalovirus [11], 8.9 µM. The results for the CC50 (in data set [4]; in the data set with MDCK) were 95.2 µM and 75.2 µM, respectively. Moreover, the IC50 in the data set on CCRF-CEM [5] was 3.4 µM; in the data set on L1210, 1.5 µM; in the data set on HeLa [10], 1.8 µM. In addition, in the data set on CCRF-CEM [13], the “Ratio IC50” value was 5.
Turning to `CCOP(=O)(OCC)[C@@H]1C[C@@H](C(=O)Nc2cc3c4c(cccc4c2)C(=O)N(CCN2CCCC2)C3=O)ON1C` (relative stereo), in [2], the MCC is at least 100 µM. Moreover, the EC50 with Human alphaherpesvirus 3 [3] is over 20 µM; in the data set with Cytomegalovirus [6], 10.9 µM; in the data set on Human alphaherpesvirus 1 [7] it was 45 µM; in the data set on Human alphaherpesvirus 3 [8], over 20 µM; with Human alphaherpesvirus 1 [9], 45 µM; in the data set on Cytomegalovirus [11] it was 8.9 µM. Moreover, the values for the CC50 (in [4]; in the data set on MDCK) were over 100 µM and 87.3 µM, respectively. In addition, the IC50 in the data set with CCRF-CEM [5] was determined as 3.9 µM; in the data set with L1210 it was 1.7 µM; in the data set with HeLa [10], 1.1 µM. For the same molecule, the “Ratio IC50” value in the data set on CCRF-CEM [13] is 5.
As for `CCCCN1C(=O)c2cccc3cc(NC(=O)[C@@H]4C[C@@H](P(=O)(OCC)OCC)N(C)O4)cc(c23)C1=O` (racemic), the MCC in data set [2] was at least 100 µM. Also, the EC50 in the data set on Human alphaherpesvirus 3 [3] was 40 µM; in the data set with Cytomegalovirus [6], over 20 µM; in the data set on Human alphaherpesvirus 3 [8], 28 µM; with Cytomegalovirus [11] it was over 20 µM. Also, the CC50 (in data set [4]; in the data set with MDCK) was over 100 µM in each case. Moreover, the IC50 worked out at 25 µM in the data set on CCRF-CEM [5], 85 µM in the data set on L1210 and 78 µM in the data set on HeLa [10].
Take `CCOP(=O)(OCC)[C@@H]1C[C@H](C(=O)Nc2cc3c4c(cccc4c2)C(=O)N(CCN(CC)CC)C3=O)ON1C` (racemic): the MCC in data set [2] was over 100 µM. Moreover, the EC50 with Human alphaherpesvirus 3 [3] is 36 µM; in the data set on Cytomegalovirus [6], at least 100 µM; in the data set with Human alphaherpesvirus 3 [8], over 20 µM; in the data set with Cytomegalovirus [11] it was 100 µM. Besides, the CC50 in data set [4] was over 100 µM. Further, the IC50 with CCRF-CEM [5] was 23 µM; in the data set on L1210, 16 µM; with HeLa [10] it was 7.3 µM.
Turning to `CCOP(=O)(OCC)C1CC(c2cccc3ccccc23)ON1C` (stereo not drawn), the IC50 in the data set on K562 stood at 90 µM.
Take `CCOP(=O)(OCC)[C@@H]1C[C@H](C(=O)Nc2cc3c4c(cccc4c2)C(=O)N(CCN(C)C)C3=O)ON1C` (racemic): the EC50 in the data set on Human alphaherpesvirus 2 was 50 µM; with Human alphaherpesvirus 3 [3] it was 20 µM; in the data set on Cytomegalovirus [6], 37 µM; in the data set with Human alphaherpesvirus 1 [7], 50 µM; with Human alphaherpesvirus 3 [8], at least 11 µM; in the data set on Human alphaherpesvirus 1 [9] it was 50 µM. Also, the EC50 in the data set with Cytomegalovirus [11] was 37 µM. Moreover, the MCC in data set [2] is at least 100 µM. The results for the CC50 (in data set [4]; with MDCK) were 62.2 µM and over 100 µM, respectively. In addition, the values for the IC50 with CCRF-CEM [5], in the data set with L1210 and in the data set on HeLa [10] were 6 µM, 2.9 µM and 3.3 µM, respectively.
On to `O=c1[nH]c(=O)n([C@H]2C[C@H](O)[C@@H](CO)O2)cc1/C=C/Br` [BRIVUDINE], for which the MCC in data set [2] is over 250 µM. Moreover, the EC50 in the data set with Human alphaherpesvirus 3 [3] was found to be 1 µM; in the data set on Human alphaherpesvirus 3 [8] it was 0.029 µM; with Human alphaherpesvirus 1 [9], 2 µM.
Regarding `CCOP(=O)(OCC)[C@@H]1C[C@H](C(=O)Nc2cc3c4c(cccc4c2)C(=O)N(CC(C)C)C3=O)ON1C` (racemic), in data set [2], the MCC is over 100 µM. Moreover, the CC50 was over 100 µM in data set [4] and 51.8 µM in the data set on MDCK. Besides, the IC50 with CCRF-CEM [5] amounted to 26 µM; in the data set with L1210, 73 µM; in the data set on HeLa [10], 49 µM. Besides, the EC50 in the data set with Cytomegalovirus [6] and in the data set on Cytomegalovirus [11] was 45 µM each time.
